From PubChem BioAssay
Active and inactive are the calls of the source.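 Rule for the calls, unless noted: active = viability loss from added drug above about 55%, and viability with drug at most 40%, in both replicates (limit read from the data, passing the limit was not always enough); inconclusive = both conditions met in only one replicate; inactive = neither replicate meets both conditions.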

Key:
[1] = HUVEC growth inhibition – cell-based, human, primary screen (AID 575;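 active = viability at or below 30% in both replicate assays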;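 note: 100% = median of untreated cell wells with 0.1% DMSO on each plate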); conditions: HUVEC proliferation, CellTiter-Glo luminescence, 72 h; at 10 µM; stronger effect = lower value
How it was run: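 Timing: 72 h treatment at 37 °C; material: HUVEC primary cells; technique: CellTiter-Glo luminescence measuring cellular ATP; controls: vehicle and MePR control wells; measure: percent of median DMSO-control luminescence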

[2] = H69AR cell proliferation blockers – human, duplicate replicates, primary screen (AID 580;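 active = viability at or under a set limit in both replicates, limit being median viability minus 3 SD, cut at about 48% in these data, passing the limit was not always enough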;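 note: 100% = mean luminescence of untreated wells and 0% = no signal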); conditions: H69AR lung tumor cells viability, ATP luminescence, 72 h; at 10 µM; stronger effect = lower value
[3] = MRP1 drug-resistance reversers in H69AR cells – cell-based, doxorubicin co-treatment, pilot screen (AID 601); conditions: CellTiter-Glo, 72 h, at 10 µM; for differential viability (reversal): stronger effect = higher value
[4] = yeast transport mutant growth inhibition pilot in 384-well plates, post-Golgi transport modulator project (AID 636; in the data active = inhibition above about 31%); conditions: absorbance 615 nm, about 18 h, stronger effect = higher value
[5] = growth suppression of yeast trafficking mutant, preliminary HTS, modulators of trafficking downstream of Golgi apparatus project, 1536-format plate, OD 615 nm (AID 637; in the data active = inhibition above about 30%); conditions: yeast transport mutant growth, absorbance 615 nm, 18 h; stronger effect = higher value
[6] = H69AR cells + 2 uM doxorubicin, measured here: viability with 2 uM doxorubicin, stronger effect = lower value
[7] = H69AR cells, compound alone cytotoxicity

Row | SMILES | viability [1] | viability [2] | differential viability (reversal) ([3]; H69AR cells + 2 uM doxorubicin) | viability [3, 6] [%] | viability [3, 7] [%] | inhibition [4] | inhibition [5]
1 | O=C(c1cc(-c2cccc(O)c2)on1)N1CCN(C(c2ccccc2)c2ccccc2)CC1 | 98.8% (inactive) | 26.8% (active) | 4.38% (inactive) | 22.4 | 26.8 | 0.26% (inactive) | -3.5% (inactive)
2 | O=C(Cc1ccccc1)Nc1ccc(CN2CCOCC2)cc1 | 105% (inactive) | 97.3% (inactive) | 6.05% (inactive) | 91.2 | 97.3 | -4.67% (inactive) | -2.38% (inactive)
3 | CCn1c(C)nc2cc(C(=O)OC(C(F)(F)C(F)F)C(F)(F)C(F)F)ccc21 | 58.4% (inactive) | 79.2% (inactive) | 0.115% (inactive) | 79.1 | 79.2 | -2.47% (inactive) | 3.97% (inactive)
4 | Nc1nnc(-c2cc3ccccc3oc2=O)s1 | 91.8% (inactive) | 91.7% (inactive) | 0.3% (inactive) | 91.4 | 91.7 | -0.66% (inactive) | 2.38% (inactive)
5 | O=C(NCc1ccco1)c1noc2c1CCCCC2 | 96.4% (inactive) | 78.4% (inactive) | 5.79% (inactive) | 72.6 | 78.4 | -3.64% (inactive) | -0.95% (inactive)
6 | COc1ccccc1C(=O)Nc1c2c(nn1-c1cccc(C)c1C)CS(=O)(=O)C2 | 49.2% (inactive) | 95.2% (inactive) | 22.9% (inactive) | 72.3 | 95.2 | -4.13% (inactive) | 1.94% (inactive)
7 | CCN(CC)CCNC(=O)C1CCN(S(=O)(=O)N2CCCCC2)CC1 | 100% (inactive) | 94.8% (inactive) | 0.23% (inactive) | 94.6 | 94.8 | -3.82% (inactive) | 0.32% (inactive)
8 | CCOC(=O)N1CCN(C(=O)Nc2ccc3oc(C)nc3c2)CC1 | 98.2% (inactive) | 93.2% (inactive) | -0.96% (inactive) | 94.1 | 93.2 | -2.63% (inactive) | 0% (inactive)
9 | CC1CCCCN1CCNS(=O)(=O)c1ccc2c(c1)oc(=O)n2C (centres undefined) | 87% (inactive) | 108% (inactive) | 7.79% (inactive) | 99.9 | 108 | -6.13% (inactive) | -1.11% (inactive)
10 | CS(=O)(=O)N1CCN(C(=O)c2ccc(-c3ccccc3)cc2)CC1 | 96.7% (inactive) | 96.1% (inactive) | 10.2% (inactive) | 85.9 | 96.1 | -2.99% (inactive) | 8.25% (inactive)
11 | CCOc1ccccc1OCC(=O)NCc1ccco1 | 84.3% (inactive) | 85.3% (inactive) | 0.205% (inactive) | 85.1 | 85.3 | -3.6% (inactive) | -0.32% (inactive)
12 | COc1ccccc1-c1nc(C(F)(F)F)c(OC)o1 | 104% (inactive) | 91.9% (inactive) | 10.3% (inactive) | 81.6 | 91.9 | -1.97% (inactive) | 17.9% (inactive)
13 | CCOC(=O)N1CCN(C(=O)C(NS(=O)(=O)c2cccc3nsnc23)c2ccccc2)CC1 (centres undefined) | 100% (inactive) | 94.2% (inactive) | -6.95% (inactive) | 101 | 94.2 | -3.38% (inactive) | -0.63% (inactive)
14 | CCCN(CCO)Cc1cccc(Br)c1 | 101% (inactive) | 99.1% (inactive) | 5.32% (inactive) | 93.8 | 99.1 | -6.05% (inactive) | 3.65% (inactive)
15 | COC(=O)c1sccc1NC(=O)c1ccncc1 | 115% (inactive) | 86.4% (inactive) | 8.91% (inactive) | 77.5 | 86.4 | -3.95% (inactive) | 5.56% (inactive)
16 | c1ccc2c3nnc4n(c-3nc2c1)CCCS4 | 94% (inactive) | 104% (inactive) | 11.4% (inactive) | 92.7 | 104 | -1.32% (inactive) | 4.6% (inactive)
17 | CC1(C)CC(=O)c2c(O)cc(O)cc2O1 | 107% (inactive) | 99.7% (inactive) | 15.4% (inactive) | 84.3 | 99.7 | -8.42% (inactive) | -1.43% (inactive)
18 | CCCCCn1c(CN(C)Cc2ccccc2)nc2c1c(=O)n(C)c(=O)n2C | 85.8% (inactive) | 79.8% (inactive) | 11.4% (inactive) | 68.3 | 79.8 | 1.45% (inactive) | 4.76% (inactive)
19 | O=C1CCCc2nc(N3CCCCC3)sc21 | 88.9% (inactive) | 82.8% (inactive) | -6.74% (inactive) | 89.6 | 82.8 | -0.27% (inactive) | -0.95% (inactive)
20 | Cc1cc(N2C(=O)C(=O)/C(=C(/O)c3ccc(F)cc3)C2c2ccc(F)cc2)no1 (centres undefined) | 78.3% (inactive) | 91.3% (inactive) | 3.5% (inactive) | 87.8 | 91.3 | -5.47% (inactive) | 5.08% (inactive)
21 | O=C(CSc1nc(C2CCCCC2)n(-c2ccccc2)n1)NCCN1C(=O)CSC1=O | 103% (inactive) | 98.8% (inactive) | -4.29% (inactive) | 103 | 98.8 | -5.84% (inactive) | 1.27% (inactive)

Row | SMILES | viability [1] | viability [2] | differential viability (reversal) ([3]; H69AR cells + 2 uM doxorubicin) | viability [3, 6] [%] | viability [3, 7] [%] | inhibition [4] | inhibition [5]
22 | CC(=O)NCC(=O)OC(C)C(=O)Nc1ccc(C(C)=O)cc1 (centres undefined) | 97.1% (inactive) | 95.2% (inactive) | -2.15% (inactive) | 97.3 | 95.2 | -6.75% (inactive) | -5.4% (inactive)
23 | O=C1C2C3C=CC(C3)C2C(=O)N1CNc1ccc(O)cc1 (centres undefined) | 93.7% (inactive) | 90.7% (inactive) | -11.8% (inactive) | 102 | 90.7 | 0.13% (inactive) | -4.6% (inactive)
24 | CCOC(=O)c1cc2c(=O)n3cccc(C)c3nc2n(CCOC)c1=NC(=O)c1ccncc1 | 104% (inactive) | 82.6% (inactive) | -10.1% (inactive) | 92.6 | 82.6 | -4.13% (inactive) | 3.33% (inactive)
25 | Nc1c(C(=O)NCCN2CCOCC2)c2nc3ccccc3nc2n1-c1ccc2c(c1)OCO2 | 51.9% (inactive) | 18.1% (active) | -8.75% (inactive) | 26.8 | 18.1 | -6.27% (inactive) | 6.19% (inactive)
26 | COc1ccc(NC(=O)CSc2nnc(-c3ccncc3)n2CC2CCCO2)c(OC)c1 (centres undefined) | 89.2% (inactive) | 104% (inactive) | 5.88% (inactive) | 97.7 | 104 | -6.36% (inactive) | 4.13% (inactive)
27 | N#CC1=C(SCc2ccccc2)NC(=O)C(C#N)C12CCCC2 (centres undefined) | 72.7% (inactive) | 83.1% (inactive) | -9.75% (inactive) | 92.9 | 83.1 | -5% (inactive) | 1.9% (inactive)
28 | COc1cccc(CC(NC(C)=O)C(=O)NC2CCN(c3c4c(nc5ncnn35)CCC4)CC2)c1 (centres undefined) | 90.4% (inactive) | 96.1% (inactive) | 8.17% (inactive) | 87.9 | 96.1 | -6.18% (inactive) | 3.17% (inactive)
29 | CCN(C(=O)c1c(-c2ccccc2)noc1C)c1ccccc1 | 100% (inactive) | 93.8% (inactive) | 9.52% (inactive) | 84.3 | 93.8 | -1.18% (inactive) | 14.9% (inactive)
30 | CCCn1cc(C(CC(=O)O)C(=O)O)c2ccccc21 (centres undefined) | 92.8% (inactive) | 89.1% (inactive) | -3.86% (inactive) | 93 | 89.1 | -7.33% (inactive) | 5.24% (inactive)
31 | Clc1ccccc1-c1nnc2sc(-c3ccccn3)nn12 | 93.8% (inactive) | 86.3% (inactive) | 8.48% (inactive) | 77.8 | 86.3 | -1.97% (inactive) | 4.6% (inactive)
32 | CCOC(=O)c1cccc(NC(=O)CCn2nnc3ccccc32)c1 | 89.9% (inactive) | 98.6% (inactive) | 9.72% (inactive) | 88.9 | 98.6 | -2.5% (inactive) | 0.48% (inactive)
33 | COc1ccccc1C1(CC(=O)N2CCOCC2)CCOC(C(C)C)C1 (centres undefined) | 72.7% (inactive) | 88.8% (inactive) | -2.17% (inactive) | 91 | 88.8 | -5.47% (inactive) | -6.03% (inactive)
34 | COCCOC(=O)C1=C(C)NC(=O)CC1c1cc2c(cc1Br)OCO2 (centres undefined) | 89.4% (inactive) | 97.4% (inactive) | 25.1% (inactive) | 72.4 | 97.4 | -4.67% (inactive) | 2.86% (inactive)
35 | CCCC(CCC)n1[nH]c(=O)c2c(C)cc(C)nc21 | 108% (inactive) | 104% (inactive) | 1.53% (inactive) | 103 | 104 | 0.26% (inactive) | -3.17% (inactive)
36 | Cn1cnc2c1c(=O)n(Cc1cccc(Br)c1)c(=O)n2C | 90.3% (inactive) | 86.9% (inactive) | 4.32% (inactive) | 82.6 | 86.9 | -4% (inactive) | 5.24% (inactive)
37 | Cc1ccc(-c2nnnn2CS(=O)(=O)c2ccccc2)cc1 | 86.7% (inactive) | 96.4% (inactive) | 5.26% (inactive) | 91.1 | 96.4 | -2.08% (inactive) | -2.22% (inactive)
38 | O=C(CCSc1nc(-c2ccco2)cc(C(F)(F)F)n1)NCCc1ccccc1 | 80.7% (inactive) | 79% (inactive) | -15.4% (inactive) | 94.4 | 79 | -4.53% (inactive) | 1.11% (inactive)
39 | CCCOc1cccc(C(=O)N(Cc2ccco2)C2CCS(=O)(=O)C2)c1 (centres undefined) | 98% (inactive) | 90.5% (inactive) | 0.72% (inactive) | 89.8 | 90.5 | -3.6% (inactive) | -7.94% (inactive)
40 | COc1cccc(/C(O)=C2/C(=O)C(=O)N(CCN3CCOCC3)C2c2cccnc2)c1 (centres undefined) | 98.9% (inactive) | 93.6% (inactive) | 0.755% (inactive) | 92.8 | 93.6 | 2.99% (inactive) | -3.02% (inactive)
41 | Nc1nc2ccccc2n1/N=C/c1ccc(Br)cc1 | 72.4% (inactive) | 86.8% (inactive) | 4.02% (inactive) | 82.8 | 86.8 | -3.95% (inactive) | 8.57% (inactive)
42 | CC(OC1=CC(=O)CCC1)C(=O)c1ccccc1 (centres undefined) | 102% (inactive) | 108% (inactive) | 18% (inactive) | 89.8 | 108 | -2.6% (inactive) | -0.48% (inactive)
